Screening results deposited in PubChem by several laboratories.
MDM2 E3 inh – Mdm2 E3 ligase (human) inhibition; cell-based MDM2 ubiquitination luciferase reporter, 2 h; 0 = plate control, 100 = twice control, blank-subtracted; Q00987; hit rate 0.11% among 210,000; signal enhancement, % at 5 µM;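 active means signal enhancement of 30% or more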;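 further: luminescence tracks abundance of the self-degrading MDM2-luciferase fusion protein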
Target sequence (Q00987 whole entry, looked up, the tested form may be a part): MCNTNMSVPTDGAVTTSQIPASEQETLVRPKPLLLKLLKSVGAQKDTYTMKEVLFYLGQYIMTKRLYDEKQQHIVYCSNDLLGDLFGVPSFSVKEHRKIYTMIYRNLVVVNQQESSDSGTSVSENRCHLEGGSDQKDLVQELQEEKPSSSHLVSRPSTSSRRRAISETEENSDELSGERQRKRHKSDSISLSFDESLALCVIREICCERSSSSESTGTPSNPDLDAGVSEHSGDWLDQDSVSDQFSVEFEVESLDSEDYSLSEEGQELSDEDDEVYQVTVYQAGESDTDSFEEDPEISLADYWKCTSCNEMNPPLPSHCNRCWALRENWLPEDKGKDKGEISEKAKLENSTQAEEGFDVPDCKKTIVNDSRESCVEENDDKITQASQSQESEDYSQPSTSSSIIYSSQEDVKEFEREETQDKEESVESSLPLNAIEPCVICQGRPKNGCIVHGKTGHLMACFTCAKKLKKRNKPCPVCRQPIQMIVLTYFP
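Test system: stable mammalian line carrying autodegrading MDM2–luciferase fusion reporter; quantity: 2000 cells in each well; times: 4 h cell settling then 2 h compound exposure, 37 °C; detection: luminescence with SteadyLite reagent, 15 min at room temperature; evaluation: percent signal gain over controls, blank-subtracted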
Calpain2 inh – calpain II (pig) inhibition; purified calpain II, fluorogenic peptide substrate, 30 min; inhibition, % at 16 µM; hit rate 0.37% among 220,000; AID 1236;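 active means inhibition above about 50%, limit read from the data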
Pf gametocyte – P. falciparum stage V gametocyte viability inhibition; hit rate 0.065% among 150,000; P. falciparum stage V gametocytes, ATP luminescence, 24 h; inhibition, % at 10.9 µM;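 active means inhibition above the mean plus 3 SD of compounds within the control limits, set per campaign, cut at about 38% in these data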;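 further: 0% = DMSO wells and 100% = medium only without gametocytes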
Hsp70 act – transcriptional activators of Hsp70. activation, % at 10 µM. hit rate 0.04% among 200,000. HeLa Hsp70 promoter luciferase reporter, luminescence; scaled: vehicle 0, proteasome-inhibitor control 100%;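 active means activation above the mean across all tested compounds plus 3 SD, cutoff set per campaign, cut at about 5.5% in these data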;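 further: 100% = MG132 at 30 µM as the positive control and 0% = DMSO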
Wee1 degr inh – inhibitors of human Wee1 degradation; P30291; HeLa Luc-Wee1K328M stability, luciferase luminescence; 100% = proteasome inhibitor MG132 effect; reporter increase, % at 5 µM; hit rate 1.2% among 220,000; AID 1321;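 active means activation above the mean of all tested compounds plus 3 SD, set per screening run, cut at about 8.8% in these data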;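 further: cells exposed to compound for 20 h before luminescence read; 0% = DMSO alone and 100% = MG132 at 30 µM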
Wee1 degr conf – human Wee1 degradation inhibition, confirmation | shares compounds with Wee1 degr inh | activation, % at 5 µM | hit rate 4% among 1,100 | HeLa Luc-Wee1K328M degradation, luminescence; vehicle 0%, proteasome-blocked wells 100%; in the data active means activation above about 8.9%
The depositor's hits bear a star; i = inactive; · = no result given. Compounds with a hit are over-represented: about 1.5% of the library has one in this group of screens.

SMILES	MDM2 E3 inh	Calpain2 inh	Pf gametocyte	Hsp70 act	Wee1 degr inh	Wee1 degr conf
C/C(=N\NC(=O)c1cccc(S(=O)(=O)N2CCOCC2)c1)c1ccco1	·	0	-10	·	0	·
CC(=O)c1ccc(OCC(=O)c2cc(C)n(-c3ccc4c(c3)OCO4)c2C)cc1	-27	-9	·	0	15*	0
O=c1nc(SCc2c(F)cccc2Cl)nc(-c2ccc(Cl)cc2)[nH]1	-6	16	3	·	-1	·
Cc1cccc(NC(=O)c2cnc3sccn3c2=O)c1	-22	39	·	0	24*	-1
CC(C)Cn1c(-c2ccc(C#N)cc2)nc2c1c(=O)[nH]c(=O)n2CC(C)C	-5	i	·	0	36*	1
COc1cc(OC)c(C(=O)Nc2ccc(C(=O)c3ccccc3)cc2)cc1OC	·	·	-23	·	·	·
S=c1[nH]nc(COc2ccccc2)n1Cc1ccccc1	-4	16	6	0	2	·
O=C(NCc1cccnc1)c1cnc2sccn2c1=O	-14	-4	·	0	3	·
CN(C)C(=O)c1c2c(nc3ccccc13)CCCC2	-5	-18	14	0	-3	·
CN(CCc1ccccn1)C(=S)Nc1ccc(Cl)c(Cl)c1	-7	-11	9	0	15*	3
Cc1ccnc(NC(=O)c2cc3ccccc3oc2=O)c1	-33	-12	5	0	13*	5
COc1cc(-c2nc3ccccn3c2/N=C/c2ccccc2)ccc1O	-21	i	·	0	68*	1
CN(CC(=O)N1CCc2ccccc21)S(=O)(=O)c1cccs1	-9	-37	-7	0	14*	4
CCC(O)(CC)C(=O)N=Nc1c(O)[nH]c2ccccc12	4	3	12	0	11*	2
O=[N+]([O-])c1ccc(S(=O)(=O)N2CCN=C2SCc2cccnc2)cc1	-23	-20	-2	0	12*	-1
CC(C)[C@H](NC(=O)c1ccco1)C(=O)OCC(=O)N1CC(=O)Nc2ccccc21	-6	-8	6	0	14*	-1
C#CCNC(=O)/C=C/c1ccc(C)cc1	·	-14	-25	1	-1	·
O=C(CC12CC3CC(CC(C3)C1)C2)NC1CC1	·	·	14	·	·	·
CCC(=O)NC(=S)Nc1ccc(NC(=O)c2cc3ccccc3o2)c(OC)c1	-3	-84	-18	0	2	·
Cc1nn(-c2ccccn2)c2c1C(=O)C(Br)CC2 (stereo not given)	-13	-12	·	0	-2	·
CCOC(=O)CN(C(=O)CSc1nnc2c(n1)[nH]c1ccccc12)c1ccccc1	-2	16	·	0	-1	·
COc1ccc(/C(C)=N/NC(=O)Cc2ccc(Cl)cc2)cc1	·	·	4	·	·	·
COc1ccc(OCc2nc(N)nc(Nc3ccccc3OC)n2)cc1	-12	-8	·	0	18*	0
CC(Sc1nnc(COc2ccc(Cl)cc2)n1Cc1ccccc1)C(=O)O (stereo not given)	-10	-36	-12	0	-3	·
Cc1cc(=O)oc2c(C)c3occc3cc12	·	·	-6	·	·	·
SMILES	MDM2 E3 inh	Calpain2 inh	Pf gametocyte	Hsp70 act	Wee1 degr inh	Wee1 degr conf
Cc1n[nH]c(C)c1CCCCOc1ccccc1[N+](=O)[O-]	·	·	9	·	·	·
COCCSc1nnc(NC(=O)c2ccc(NC(C)=O)cc2)s1	-6	1	-5	0	14*	2
CCSc1nc2n(n1)C(c1cccc(F)c1)C1=C(CCCC1=O)N2 (stereo not given)	-11	-113	-17	0	0	·
CC(C)CCNC(=O)C(C)N(Cc1ccc(F)cc1)C(=O)c1ccc(CN2CCCCC2)o1 (stereo not given)	-8	1	·	-1	2	·
COc1cc(OC)cc(C(=O)NC2=NCCS2)c1	-39	-53	·	0	-3	·
O=C(Nc1ccc2c(c1)CCC2)c1ccc(F)cc1	-33	2	-2	0	17*	-2
O=C(/C=C/c1cccnc1)/C=C/c1cccnc1	39*	6	·	·	18*	22*
COc1ccc(-c2nc3cc([N+](=O)[O-])ccc3o2)cc1	-37	-6	16	0	14*	1
CN(C)C(=O)c1nc2ccccc2s1	-1	-1	-6	0	2	·
CC1CN(CCC(=O)Nc2ccccc2F)CC(C)O1 (stereo not given)	·	·	-11	·	·	·
